Measurements published in publication PMC8108386 (Chemical Science, 2020).
Read-outs that look alike come from different tables or passages of the source.

Columns and labels:
[1] = Singlet oxygen quantum yield by direct 1O2 phosphorescence, relative to [Ru; type: physicochemical; conditions: MeCN
[2] = system: human melanoma SKMEL28 cells; assay: Cytotoxicity and photocytotoxicity, resazurin, 384-well, UTA; type: cell-based; conditions: visible vs. 733 nm
[3] = system: SKMEL28 cells; assay: Photocytotoxicity at high fluence and irradiance, Modulight ML8500; type: cell-based, human
Outline: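 SKMEL28 photocytotoxicity was tested with a well-by-well illumination system that sets wavelength, fluence and irradiance separately for each well, allowing higher fluences and irradiances than whole-plate sources. Light-only control wells were included.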

[4] = system: female C57BL/6J mice; assay: Maximum tolerated dose, dose escalation, intraperitoneal injection; type: in vivo, mouse
Outline: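 A dose-escalation safety study in mice used intraperitoneal injection at doses up to 100 mg kg−1. MTD was assigned from the appearance of observable toxicity.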

[5] = system: B16F10 tumor; type: in vivo, C57BL/6NCrl mice; conditions: for protection from tumor growth (tumor-free mice): challenged with live B16F10 cells
Outline: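 B16F10 cells were treated in vitro with test compound (1.40 μM) plus light. Cells collected 4 h and 12 h post-treatment were pooled and injected SC into the left flank of female and male C57BL/6NCrl mice, with PBS as control. After 7 days, untreated B16F10 cells were injected into the right flank. Tumor growth and tumor-free survival were followed, and hazard ratios derived.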

[6] = system: A375, B16F10 and SKMEL28 melanoma cell lines; assay: Dark and light cytotoxicity stated for all three melanoma cell lines; type: cell-based; conditions: read-out: dark EC50 values, toward all three melanoma cell lines
Outline: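 Log-phase A375, B16F10 and SKMEL28 melanoma cells were seeded and dosed with test compound (1 nM to 300 μM) in the dark. They were incubated 48 h, and viability was read by resazurin assay. EC50 is the concentration that reduces relative viability by 50%, taken from dose–response curves and reported as Log(EC50 ± SEM).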

[7] = Observations on stability and behaviour in solution; type: physicochemical; conditions: 37 °C, extended periods of time, absence of a light trigger

Row | Substance | ΦΔ (singlet oxygen quantum yield) ([1]; λex 630 nm) | ΦΔ (singlet oxygen quantum yield) ([1]; λex 753 nm) | difference between the visible and NIR EC50 values [2] | EC50 ([3]; 753 nm (200 J cm−2, 300 mW cm−2)) | photocytotoxicity with 976 nm ([3]; 976 nm regardless of the fluence (data not shown)) | reduction of cell viability ([3]; all light treatments except 810 nm, down to 2.5 μM) | maximum tolerated dose (MTD) [4] | protection from tumor growth (tumor-free mice) ([5]; female C57BL/6 mice vaccinated with 2-PDT treated B16F10 cells) | hazard ratios ([5]; female and male mice, vaccinated vs. unvaccinated) | protection from tumor growth (tumor-free mice) ([5]; male C57BL/6 mice vaccinated with 2-PDT treated B16F10 cells) | EC50 [6] | stability to ligand dissociation [7] | ΦΔ (singlet oxygen quantum yield) ([1]; λex 455 nm (excitation maximum))
1 | [Ru(tpbn)(dppn)(4-pic)]Cl2 [Compound 2] | 0.93 | 0.86 | 5 fold | 2.02 µM | ineffective | ≥ 60% | 50 mg/kg | 80% | ≤ 0.2 | 55% | ≥ 46.3 µM | completely stable | 
2 | [Ru(tpbn)(phen)(4-pic)]Cl2 [Compound 8] | 0.10 | 0.10 |  |  |  |  |  |  |  |  | ≥ 46.3 µM |  | 0.17
